ChEMBL document CHEMBL1140214, “Antitumor activity of new substituted 3-(5-imidazo[2,1-b]thiazolylmethylene)-2-indolinones and 3-(5-imidazo[2,1-b]thiadiazolylmethylene)-2-indolinones: selectivity against colon tumor cells and effect on cell cycle-related events” (2008)

How the values were obtained:
[1] = Antitumor activity against human ovarian cancer cells after 48 hrs by SRB assay; format: functional, Cancer cell lines; details: for GI50 / TGI: Homo sapiens, Cancer cell lines, 48 h; for TGI: read-out: pTGI (converted)
Method in brief: (§1)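 NCI 60-cell panel two-stage screen: a single-dose pass at 10^-5 M, then five-dose testing for active compounds. Compounds were dissolved in DMSO and tested at five 10-fold dilutions, the highest 10^-4 M (10^-3 M in some cases). Results are given as the negative log molar concentration at three end points: pGI50, pTGI (total growth inhibition) and pLC50. Means are panel-subtype averages.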

[2] = Antitumor activity against human Colon cancer cells after 48 hrs by SRB assay; format: functional, Cancer cell lines; details: for TGI: read-out: pTGI (converted); method in brief: as §1
[3] = tested on: Melanoma cell; test: Antitumor activity against human Melanoma cells after 48 hrs by SRB assay; format: functional; details: for TGI: read-out: pTGI (converted); method in brief: as §1
[4] = tested on: NSCLC; test: Antitumor activity against human NSCLC cells after 48 hrs by SRB assay; format: functional; details: for GI50 / TGI: Homo sapiens, NSCLC, 48 h; for TGI: read-out: pTGI (converted); method in brief: as §1
[5] = Antitumor activity against human CNS cancer cells after 48 hrs by SRB assay; format: functional, Cancer cell lines; details: for TGI: read-out: pTGI (converted); method in brief: as §1
[6] = tested on: Leukemia cell; test: Antitumor activity against human Leukemia cells after 48 hrs by SRB assay; format: functional; details: for GI50 / TGI: Homo sapiens, Leukemia cell, 48 h; for TGI: read-out: pTGI (converted); method in brief: as §1
[7] = Antitumor activity against human renal cancer cells after 48 hrs by SRB assay; format: functional, Cancer cell lines; details: for GI50 / TGI: Homo sapiens, Cancer cell lines, 48 h; for TGI: read-out: pTGI (converted); method in brief: as §1
[8] = Antitumor activity against human Breast cancer cells after 48 hrs by SRB assay; format: functional, Cancer cell lines; details: for GI50 / TGI: Homo sapiens, Cancer cell lines, 48 h; for TGI: read-out: pTGI (converted); method in brief: as §1
[9] = Antitumor activity against human prostate cancer cells after 48 hrs by SRB assay; format: functional, Cancer cell lines; details: for GI50 / TGI: Homo sapiens, Cancer cell lines, 48 h; for TGI: read-out: pTGI (converted); method in brief: as §1
[10] = Homo sapiens, Cancer cell lines, 48 h
[11] = Homo sapiens, Melanoma cell, 48 h, read-out: pGI50 (converted)
[12] = Homo sapiens, Melanoma cell, 48 h
[13] = Homo sapiens, Cancer cell lines, 48 h, read-out: pGI50 (converted)

Structure (SMILES) | GI [1] | GI50 [1] | TGI [1] | GI [2] | GI50 [2, 10] | TGI [2, 10] | GI50 [3] | GI50 [3, 11] | TGI [3, 12] | GI [4] | GI50 [4] | TGI [4] | GI50 [5] | GI50 [5, 13] | GI [6] | GI50 [6] | TGI [6] | GI [7] | GI50 [7] | TGI [7] | other results
Cc1cn2c(/C=C3/C(=O)N(C)c4ccccc43)c(C)nc2s1 | 15.49 µM | 15.5 µM | 74.1 µM | 4.57 µM | 4.57 µM | 69.2 µM | 13.18 µM | 13.2 µM | 72.4 µM | 17.78 µM | 17.8 µM | 75.9 µM | 8.71 µM | 8.71 µM | 5.01 µM | 5.01 µM | 20.9 µM | 22.39 µM | 22.4 µM | 97.7 µM | TGI [5, 10]: 51.3 µM; GI [8]: 5.5 µM; GI50 [8]: 5.5 µM; TGI [8]: 55 µM; GI [9]: 21.38 µM; GI50 [9]: 21.4 µM
Cc1cn2c(/C=C3/C(=O)N(C)c4ccc(O)cc43)c(C)nc2s1 | 9.12 µM | 9.12 µM | 52.5 µM | 3.89 µM | 3.89 µM | 56.2 µM | 7.41 µM | 7.41 µM | 63.1 µM | 12.88 µM | 12.9 µM | 67.6 µM | 4.57 µM | 4.57 µM | 3.39 µM | 3.39 µM | 27.5 µM | 13.18 µM | 13.2 µM | 85.1 µM | TGI [5, 10]: 37.2 µM; GI [8]: 4.57 µM; GI50 [8]: 4.57 µM; TGI [8]: 38 µM; GI [9]: 12.59 µM; GI50 [9]: 12.6 µM
Cc1cn2c(/C=C3/C(=O)N(C)c4ccc(Cl)cc43)c(C)nc2s1 | 3.8 µM | 3.8 µM | 44.7 µM | 2.69 µM | 2.69 µM | 38 µM | 5.5 µM | 5.5 µM | 63.1 µM | 7.94 µM | 7.94 µM | 41.7 µM | 3.16 µM | 3.16 µM | 1.45 µM | 1.45 µM | 11.7 µM | 6.03 µM | 6.03 µM | 61.7 µM | LC50 (50% lethal concentration) [2, 10]: 83.2 µM; LC50 [5, 10]: 79.4 µM; TGI [5, 10]: 28.8 µM; GI [8]: 6.76 µM; GI50 [8]: 6.76 µM; TGI [8]: 33.1 µM; GI [9]: 1 µM; GI50 [9]: 1 µM; TGI [9]: 4.37 µM
COc1ccc2c(c1)/C(=C\c1c(-c3ccc(C)cc3)nc3sc(C)cn13)C(=O)N2 | 18.2 µM | 18.2 µM | 97.7 µM | 12.88 µM | 12.9 µM | 66.1 µM | 16.22 µM | 16.2 µM | 55 µM | 14.45 µM | 14.5 µM | 77.6 µM | 14.45 µM | 14.5 µM | 4.07 µM | 4.07 µM | 51.3 µM | 13.18 µM | 13.2 µM | 67.6 µM | GI [8]: 12.88 µM; GI50 [8]: 12.9 µM; GI [9]: 4.68 µM; GI50 [9]: 4.68 µM
COc1ccc2c(c1)/C(=C\c1c(-c3cc(OC)ccc3OC)nc3sc(C)cn13)C(=O)N2C | 25.7 µM | 25.7 µM | 91.2 µM | 33.11 µM | 33.1 µM | 81.3 µM | 25.12 µM | 25.1 µM | 56.2 µM | 28.84 µM | 28.8 µM | 89.1 µM | 23.99 µM | 24 µM | 15.85 µM | 15.8 µM | 63.1 µM | 30.9 µM | 30.9 µM | 97.7 µM | TGI [5, 10]: 74.1 µM; GI [8]: 28.84 µM; GI50 [8]: 28.8 µM; TGI [8]: 95.5 µM; GI [9]: 30.9 µM; GI50 [9]: 30.9 µM; TGI [9]: 97.7 µM
